Experimental data taken from ChEMBL document CHEMBL1143879, “Identification of novel series of human CCR1 antagonists” (Bioorg Med Chem Lett, 2008).
pIC50: −log10 of the molar value.

Tests used:
[1] = target: T1, C-C chemokine receptor type 1 (Homo sapiens, UniProt P32246); experiment: Antagonist activity at human CCR1 receptor expressed in THP1 cells assessed as human MIP-1-alpha-stimulated intracellular calcium level by FLIPR assay; type: functional, cell-based, THP-1
T1 sequence (P32246 whole entry): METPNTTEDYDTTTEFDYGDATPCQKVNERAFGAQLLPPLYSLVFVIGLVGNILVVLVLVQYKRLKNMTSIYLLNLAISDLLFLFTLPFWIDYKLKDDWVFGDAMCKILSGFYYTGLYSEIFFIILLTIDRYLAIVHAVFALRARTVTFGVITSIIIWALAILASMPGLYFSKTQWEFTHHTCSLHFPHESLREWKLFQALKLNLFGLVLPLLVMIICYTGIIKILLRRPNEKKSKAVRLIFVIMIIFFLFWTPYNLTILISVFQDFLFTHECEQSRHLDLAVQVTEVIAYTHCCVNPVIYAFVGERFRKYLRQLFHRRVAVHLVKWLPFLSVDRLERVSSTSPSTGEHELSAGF
In short: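 THP-1 cells in RPMI-1640 at 2 × 10⁶/ml, mixed 1:1 with calcium dye buffer, loaded 30 min at 37 °C with 2.5 mM probenecid. Cells spun down, resuspended in RPMI-1640 with 0.1% BSA and plated at 1.5 × 10⁵/well with or without compound. Stimulated with 5 nM human MIP-1α; intracellular Ca²⁺ change read by FLIPR. IC50, mean of at least two independent experiments.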

THP-1 = experiment: Inhibition of CCL3-induced chemotaxis in human THP1 cells after 2 hrs; type: functional, cell-based; settings: THP-1, 2 h
In short: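 Calcein-labelled THP-1 cells washed in RPMI-1640 and resuspended at 5 × 10⁶/ml. Preincubated 30 min at 37 °C with compound or DMSO, then placed above a 5 µm polycarbonate filter in a Boyden chamber. The lower wells held 0.5 nM human MIP-1α with or without compound. Chamber incubated 2 h at 37 °C.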

[2] = Selectivity for human CCR1 receptor over CCR4 receptor
[3] = target: T1, C-C chemokine receptor type 1; experiment: Displacement of [125I]MIP1-alpha from human CCR1 receptor expressed in THP1 cells; type: cell-based, THP-1
In short: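 THP-1 cells expressing CCR1, washed in PBS, at 5 × 10⁶/ml with compound or vehicle and 50 pM human [¹²⁵I]MIP-1α. Binding buffer: 50 mM Hepes pH 7.4, 5 mM MgCl₂, 1 mM CaCl₂, 0.5% BSA. Incubated 90 min at room temperature, then filtered on PEI-coated glass fibre and washed with buffer plus 0.5 M NaCl. Bound counts by scintillation. IC50, mean of triplicates in one experiment.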

Question: With `O=S(=O)(c1ccccc1Br)N1CCC(N2CCC(O)(c3ccc(Cl)cc3)CC2)CC1` as the compound, how does the pIC50 [1] read?
Answer: 7.05

Question: And the pIC50 (THP-1)?
Answer: 7.38

Question: What about the Selectivity ratio [2] of the same compound?
Answer: > 100

Question: And the pIC50 [3]?
Answer: 7.05

Question: With `O=S(=O)(NCCCN1CCC(O)(c2ccc(Cl)cc2)CC1)c1ccccc1-c1ccccc1` as the compound, how does the pIC50 [1] read?
Answer: 7.08

Question: And the pIC50 (THP-1)?
Answer: 6.82

Question: And the pIC50 [3]?
Answer: 6.22

Question: With `O=S(=O)(NCCCN1CCC(O)(c2ccc(Cl)cc2)CC1)c1ccccc1-c1cccs1` as the compound, how does the pIC50 [1] read?
Answer: 6.64

Question: What about the pIC50 (THP-1) of the same compound?
Answer: 6.53

Question: What about the Selectivity ratio [2] of the same compound?
Answer: > 100

Question: What about the pIC50 [3] of the same compound?
Answer: 6.62

Question: Which results are given for `O=S(=O)(c1ccccc1)N1CCC(N2CCC(O)(c3ccc(Cl)cc3)CC2)CC1`?
Answer: pIC50 [1]: 5.91; Selectivity ratio [2]: > 100; pIC50 [3]: 5.90

Question: With `O=S(=O)(c1ccccc1Cl)N1CCC(N2CCC(O)(c3ccc(Cl)c(F)c3)CC2)CC1` as the compound, how does the pIC50 [1] read?
Answer: 6.21

Question: What about the pIC50 [3] of the same compound?
Answer: 6.37

Question: With `O=S(=O)(c1ccccc1Cl)N1CCC(N2CCC(O)(c3ccc(Cl)cc3)CC2)CC1` as the compound, how does the pIC50 [1] read?
Answer: 6.89

Question: And the pIC50 (THP-1)?
Answer: 6.74

Question: And the pIC50 [3]?
Answer: 6.70

Question: With `CC1(N2CCC(O)(c3ccc(Cl)cc3)CC2)CCN(S(=O)(=O)c2c(Cl)cccc2Cl)CC1` as the compound, how does the pIC50 [1] read?
Answer: 5.33

Question: And the pIC50 [3]?
Answer: 5.38

Question: Which results are given for `O=S(=O)(c1ccccc1Cl)N1CCC(N2CCC(O)(c3cccc(Cl)c3)CC2)CC1`?
Answer: pIC50 [1]: 5.21; pIC50 [3]: 5.15

Question: With `O=C(NCCCN1CCC(O)(c2ccc(Cl)cc2)CC1)c1ccc2ccccc2c1` as the compound, how does the pIC50 [1] read?
Answer: 5.78

Question: What about the pIC50 [3] of the same compound?
Answer: 5.23

Question: With `Cc1cccc(Cl)c1S(=O)(=O)N1CCC(N2CCC(O)(c3ccc(Cl)cc3)CC2)CC1` as the compound, how does the pIC50 [1] read?
Answer: 6.37

Question: What about the pIC50 [3] of the same compound?
Answer: 6.43

Question: With `O=S(=O)(NCCCN1CCC(O)(c2ccc(Cl)cc2)CC1)c1ccc(Cl)cc1` as the compound, how does the pIC50 [1] read?
Answer: 6.43

Question: And the pIC50 [3]?
Answer: 6.10

Question: With `O=S(=O)(NCCCN1CCC(O)(c2ccc(Cl)cc2)CC1)c1ccccc1F` as the compound, how does the pIC50 [1] read?
Answer: 7.10

Question: What about the pIC50 [3] of the same compound?
Answer: 6.24
